Results gathered from unrelated publications.
Compare with care: the assays were run in different laboratories.
Matrix: plasma

The Cmax of CO[C@H]1CC[C@H](N2C(=O)CNc3ncc(-c4ccc(C(C)(C)O)nc4)nc32)CC1 is reported as 50.8 ng/mL (human; oral, 7.5 mg, multiple doses, patients).
For CCOc1cc([C@@H](CS(C)(=O)=O)N2C(=O)c3cccc(NC(C)=O)c3C2=O)ccc1OC, the Cmax was 278 ng/mL (human; oral, 30 mg, single dose, healthy volunteers).
For O=C(O)C[C@H](O)C[C@H](O)/C=C/c1c(C2CC2)nc2ccccc2c1-c1ccc(F)cc1, the Cmax was 46.5 ng/mL (human; oral, 2 mg, single dose, fed, healthy volunteers, tablet).
For N#CN1C[C@H](n2nc(-c3ccc(Oc4ccc(Cl)cn4)cc3)c(C(N)=O)c2N)CCC12CC2, the Cmax was 1060 ng/mL (human; oral, 600 mg, single dose, fed).
CC(C)(C(=O)N1CCOc2c(C#N)cncc2C1)C(F)F has a Cmax of 116 ng/mL (human; oral, 10 mg, single dose, fasted, healthy volunteers).
For COc1ccc([C@@H]2CN(C(=O)[C@@H](O)CO)C[C@@]2(C)[C@@H](C)O)cc1OC1CN(c2ccc(C)cn2)C1, the Cmax was 669 ng/mL (human; oral, 30 mg, single dose, healthy volunteers).
With CC(C)(O)c1ccccc1-c1ccc2[nH]c(/C=C/c3ccc(C(F)(F)F)cc3)nc2c1 the Cmax was 160 ng/mL (male human; oral, 50 mg, single dose, fasted, healthy volunteers).
With CCCCC[C@H](O)CC[C@@H]1[C@H]2Cc3cccc(OCC(=O)O)c3C[C@H]2C[C@H]1O the Cmax was 0.43 ng/mL (human; inhaled, 18 µg, single dose, healthy volunteers).
Cn1c(=O)oc2ccc(-c3ccc(C[C@@H](C#N)NC(=O)[C@@H]4CNCCCO4)cc3)cc21 has a Cmax of 1360 nM (male human; oral, 65 mg, single dose, healthy volunteers).
The Cmax of CC(C)(Sc1ccncc1-c1ccc(C#N)c2ccccc12)C(=O)O is reported as 181 ng/mL (male human; oral, 20 mg, single dose, fed, healthy volunteers).
Br.Cc1ccc(Sc2ccccc2N2CCNCC2)c(C)c1 gave a Cmax of 18 ng/mL (human; oral, 10 mg, multiple doses, steady state, healthy volunteers).
O=C(Nc1c(Cl)cncc1Cl)c1ccc(OC(F)F)c(OCC2CC2)c1 has a Cmax of 11.4 ng/mL (human; oral, 0.375 mg, multiple doses, once daily, steady state).
With CCn1c(=O)c(-c2cc(NC(=O)Nc3ccccc3)c(F)cc2Br)cc2cnc(NC)cc21 the Cmax was 133 ng/mL (human; oral, 30 mg, single dose, patients).
For CNCc1ccc(-c2[nH]c3cc(F)cc4c3c2CCNC4=O)cc1, the Cmax was 8190 nM (human; oral, 600 mg twice daily, multiple doses, steady state).
The Cmax of C[C@@]1(c2cc(NC(=O)c3ccc(C#N)cn3)ccc2F)C=CSC(N)=N1 is reported as 6.72 ng/mL (male human; oral, 1 mg, single dose).
Cn1cc(-c2ccc(S(=O)(=O)[C@@H]3C[C@@H](C(=O)NC4(C#N)CC4)N(C(=O)C4(C(F)(F)F)CC4)C3)c(C(F)(F)F)c2)cn1 gave a Cmax of 212 ng/mL (human; oral, 30 mg, single dose, fasted, healthy volunteers).
The Cmax of CCc1nc2c(C)cc(N3CCN(CC(=O)N4CC(O)C4)CC3)cn2c1N(C)c1nc(-c2ccc(F)cc2)c(C#N)s1 is reported as 600 ng/mL (human; oral, 60 mg, single dose, fed, healthy volunteers).
With Cc1ccc(C(=O)N(CCCN)[C@@H](c2oc3cc(Cl)ccc3c(=O)c2Cc2ccccc2)C(C)C)cc1 the Cmax was 607 ng/mL (human; intravenous, 5 mg/m², single dose, patients, infusion).
With COc1cc2c(cc1OC)CN(CCc1ccc(NC(=O)c3cc(OC)c(OC)cc3NC(=O)c3cnc4ccccc4c3)cc1)CC2 the Cmax was 2500 nM (human; intravenous, 2 mg/kg, patients).
The Cmax of COc1ccc(-n2nc(C(N)=O)c3c2C(=O)N(c2ccc(N4CCCCC4=O)cc2)CC3)cc1 is reported as 261 ng/mL (human; oral, 10 mg, healthy volunteers).
CCO[C@H]1CCN(Cc2c(OC)cc(C)c3[nH]ccc23)[C@H](c2ccc(C(=O)O)cc2)C1 gave a Cmax of 1450 ng/mL (human; oral, 25 mg, multiple doses, twice daily, patients).
For NS(=O)(=O)NCCNc1nonc1C(=NO)Nc1ccc(F)c(Br)c1, the Cmax was 4820 nM (human; oral, 600 mg, multiple doses, twice daily, steady state, patients).
FC(F)(F)c1ccc(CNc2ccc(Cc3c[nH]c4ncc(Cl)cc34)cn2)cn1 gave a Cmax of 4440 ng/mL (human; oral, 1000 mg, multiple doses, patients).
For C[C@@H](Oc1ccc(S(C)(=O)=O)cc1C(=O)N1C[C@@H]2C[C@]2(c2cc(C(F)(F)F)on2)C1)C(F)(F)F, the Cmax was 312 nM (human; oral, 25 mg, fed, tablet).
CO[C@@H]1[C@H](OC(=O)N2CC(CCN3CCOCC3)C2)CC[C@]2(CO2)[C@H]1[C@@]1(C)O[C@@H]1CC=C(C)C gave a Cmax of 0.45 ng/mL (human; subcutaneous, 0.2 mg, single dose, healthy volunteers).
For Nc1cc(C(F)(F)F)c(-c2cc(N3CCOCC3)nc(N3CCOCC3)n2)cn1, the Cmax was 595 ng/mL (human; oral, 50 mg/day, patients).
COc1cc(C(=O)NC2CCN(C)CC2)c(F)cc1Nc1ncc(C(F)(F)F)c(Oc2cccc3c2C(=O)N(C)C3)n1 gave a Cmax of 430 nM (human; oral, 50 mg, multiple doses, once daily, steady state, patients).
CS(=O)(=O)CCNCc1ccc(-c2ccc3ncnc(Nc4ccc(OCc5cccc(F)c5)c(Cl)c4)c3c2)o1 has a Cmax of 2110 ng/mL (human; oral, 750 mg, multiple doses, twice daily, steady state, patients).
The Cmax of CC(C)n1cc(C#N)c2cc(-n3cc(C(=O)O)cn3)ccc21 is reported as 8770 ng/mL (human; oral, 200 mg, single dose, fasted, healthy volunteers).
CNC(=O)c1cc(Oc2ccc(NC(=O)Nc3cc(C(C)(C)C)nn3-c3ccc4ncccc4c3)c(F)c2)ccn1 has a Cmax of 308 ng/mL (human; oral, 150 mg, multiple doses, twice daily).
For COCCOc1cnc2ccn([C@H](C)c3nnc4c(F)cc(-c5cnn(C)c5)cn34)c(=O)c2c1, the Cmax was 3760 ng/mL (human; oral, 200 mg, multiple doses, once daily, patients).
Oc1cc(O)c2c(c1)O[C@@H](c1ccc(O)c(O)c1)[C@@H](O)C2 has a Cmax of 0.4 ng/mL (human; oral, 10 mg, single dose).
CCCCC1=NC2(CCCC2)C(=O)N1Cc1ccc(-c2ccccc2S(=O)(=O)Nc2noc(C)c2C)c(COCC)c1 has a Cmax of 5150 ng/mL (human; oral, 200 mg, single dose, fasted, healthy volunteers).
